Test results from ChEMBL document CHEMBL1125182, “A new class of analogues of the bifunctional radiosensitizer alpha-(1-aziridinylmethyl)-2-nitro-1H-imidazole-1-ethanol (RSU 1069): the cycloalkylaziridines” (J Med Chem, 1991).

How the values were obtained:
[1] = Partition coefficient measured between octanol and 0.05 M NH4PO4 (pH 7.4) using shake-flask method; format: physicochemical; conditions: octanol/0.05 M NH4PO4 buffer
Cricetulus griseus = species: Cricetulus griseus; assay: The efficiency of radiosensitization is the concentration required to give an SER of 1.6 (in vitro); format: functional
Summary of the method: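 Chinese hamster V79-171b monolayers in RPMI 1640 with 10% FCS, plated ~18 h at 37 °C. Made hypoxic with 95% N2/5% CO2 for 1 h, then given X-rays (320 kV, ~1.5 Gy/min) at room temperature. Drug removed after irradiation; colonies of ≥50 cells scored after 6-7 days. SER is the dose ratio for 25% survival on hypoxic curves ±compound; C1.6 read from SER-versus-concentration plot.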

[2] = Sensitizer enhancement ratio(SER) determined at the maximum nontoxic dose by measuring the number of cells killed at a conc 3 mM (in vitro); format: functional, Cricetulus griseus
Summary of the method: (§1)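 V79-171b cells in RPMI 1640 with 10% FCS, held at maximum nontoxic drug level. Made hypoxic by 95% N2/5% CO2 purge for 1 h, then X-irradiated at room temperature (320 kV, ca. 1.5 Gy/min). Drug medium replaced and colonies (≥50 cells) scored at 6-7 days, 37 °C. SER = ratio of doses giving 25% survival on hypoxic curves without vs with drug.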

[3] = (§2) IC50 of oxic to that of IC50 of hypoxic was determined in V79 cells; hypoxia selective cytotoxicity.; format: functional, Cricetulus griseus
Summary of the method: (§3)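 V79-171b Chinese hamster cells in RPMI 1640 with 10% fetal calf serum, plated and incubated ca. 18 h at 37 °C, then exposed to a range of compound concentrations for 1 h at 37 °C under oxic or hypoxic conditions. Cells rinsed, colonies grown; ratio taken as IC50(oxic)/IC50(hypoxic). Means of replicate experiments agreeing within ±20%.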

[4] = Sensitizer enhancement ratio(SER) determined at the maximum nontoxic dose by measuring the number of cells killed at a conc 0.38 mM (in vitro); format: functional, Cricetulus griseus; summary of the method: as §1
[5] = Plating efficiency of drug treated irradiated tumors relative to irradiated only group; format: ADME
Summary of the method: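 Mice bearing KHT fibrosarcoma (200–500 mg, hypoxic fraction ca. 20%) given vehicle or compound ip 30–120 min before 15 Gy X-rays. Tumours were excised 18 h later, dissociated to single cells and plated in soft agar. Colonies were stained and counted after 12–16 days. Plating efficiency is relative to the irradiated-only group.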

[6] = Sensitizer enhancement ratio(SER) determined at the maximum nontoxic dose by measuring the number of cells killed at a conc 1.9 (in vitro); format: functional, Cricetulus griseus; summary of the method: as §1
Mus musculus = assay: In vivo radiosensitizing activity measured as maximum tolerated dose in mice.; format: functional
[7] = Sensitizer enhancement ratio(SER) determined at the maximum nontoxic dose by measuring the number of cells killed at a conc […] (in vitro); format: functional, Cricetulus griseus; summary of the method: as §1
[8] = Sensitizer enhancement ratio(SER) determined at the maximum nontoxic dose by measuring the number of cells killed at a conc 2 mM (in vitro); format: functional, Cricetulus griseus
[9] = Sensitizer enhancement ratio(SER) determined at the maximum nontoxic dose by measuring the number of cells killed at a conc 1.5 mM (in vitro); format: functional, Cricetulus griseus; summary of the method: as §1
[10] = Sensitizer enhancement ratio(SER) determined at the maximum nontoxic dose by measuring the number of cells killed at a conc 3.0 mM (in vitro)
[11] = Sensitizer enhancement ratio(SER) determined at the maximum nontoxic dose by measuring the number of cells killed at a conc 10 mM (in vitro); format: functional, Cricetulus griseus
[12] = Sensitizer enhancement ratio(SER) determined at the maximum nontoxic dose by measuring the number of cells killed at a conc 0.75 mM (in vitro); format: functional, Cricetulus griseus
V79 = assay: as §2; format: functional; conditions: Cricetulus griseus; summary of the method: as §3

| SMILES | logD [1] | C1.6 (Cricetulus griseus) [mM] | SER [2] | Hypoxic selectivity ratio (IC50 oxic / IC50 hypoxic) [3] | Fold reduction [5] | MTD (Mus musculus) [mg/kg] | also measured |
| --- | --- | --- | --- | --- | --- | --- | --- |
| O=[N+]([O-])c1nccn1CC(O)CN1C2CCCCCC21 (stereo unspecified) | 1.44 | 1 | 1.7 | 1.4 | – | – | – |
| O=[N+]([O-])c1nccn1CC(O)CN1C2CCc3ccccc3C21 (stereo unspecified) | 2.15 | – | – | 1.2 | – | – | SER [4]: 1.2 |
| O=[N+]([O-])c1nccn1CC(O)CNC1C2CCC(C2)[C@@H]1Br (stereo partly specified) | 1.36 | 0.35 | 2.1 | 1.3 | – | – | – |
| O=[N+]([O-])c1nccn1CC(O)CN1C2CCCCC21 (stereo unspecified) | 1.07 | 0.35 | – | 1.6 | 3.91 | 400 | SER [6]: 1.9 |
| O=[N+]([O-])c1nccn1CC(O)CN1CC1 (stereo unspecified) | 0.33 | 0.33 | – | 50 | 6.7 | 100 | SER [7]: 1.9 |
| O=[N+]([O-])c1nccn1CC(O)CNC1COCC[C@@H]1Br (stereo partly specified) | -0.17 | 1.8 | 1.8 | 1.2 | 13 | 1500 | – |
| O=[N+]([O-])c1nccn1CC(O)CN1C2CCCC21 (stereo unspecified) | 0.37 | 0.48 | – | 2 | 6.1 | 450 | SER [7]: 2 |
| O=[N+]([O-])c1nccn1CC(O)CN1C2C3CCC(C3)C21 (stereo unspecified) | 1.6 | 3 | 1.6 | 1.4 | – | – | – |
| O=[N+]([O-])c1nccn1CC(O)CN1CCC1 (stereo unspecified) | -1.51 | – | – | 1 | – | – | SER [8]: 2 |
| CC1CCCC2C1N2CC(O)Cn1ccnc1[N+](=O)[O-] (stereo unspecified) | 1.55 | 0.75 | – | 1 | 2.1 | 500 | SER [9]: 2 |
| O=[N+]([O-])c1nccn1CC(O)CN1C2CCCCCCC21 (stereo unspecified) | 1.84 | 0.75 | 2.1 | 1.2 | 2.6 | 500 | – |
| COC(=O)C1CCN1CC(O)Cn1ccnc1[N+](=O)[O-] (stereo unspecified) | -0.29 | – | – | 1 | – | – | SER [10]: 2.1 |
| O=C(O)C1CCN1CC(O)Cn1ccnc1[N+](=O)[O-] (stereo unspecified) | -2.02 | – | – | 1 | – | – | SER [11]: 2.3 |
| CCOC(=O)C1CCC2C(C1)N2CC(O)Cn1ccnc1[N+](=O)[O-] (stereo unspecified) | 1.13 | 3 | 2 | 1.1 | – | – | – |
| O=[N+]([O-])c1nccn1CC(O)CNC1CCCC[C@@H]1Br (stereo partly specified) | 1.21 | 0.35 | – | 2.5 | 4.5 | 700 | SER [12]: 2.4 |
| O=[N+]([O-])c1nccn1CC(O)CN1C2CCOCC21 (stereo unspecified) | 0.07 | – | – | – | 5.7 | 800 | SER [7]: 1.3; Cytotoxicity (V79): Unstable |
| O=[N+]([O-])c1nccn1CC(O)CNC1CCC[C@H]1Br (stereo partly specified) | 0.43 | 0.75 | – | 2.5 | 4.3 | 1000 | SER [9]: 2.3 |
